ChEMBL document CHEMBL1142894, “Preparation of 5-aryl-3-alkylthio-l,2,4-triazoles and corresponding sulfones with antiinflammatory-analgesic activity” (Bioorg Med Chem, 2007)
The source made the active and inactive calls. The rule behind the calls is not given here.

What was measured:
Mus musculus [1] = assay: Antiinflammatory activity against carrageenan-induced paw edema in Swiss albino mouse assessed as swelling thickness at 50 mg/kg, po after 90 mins; format: functional
How it was run: (§1)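 Oral dosing in 0.5% CMC; vehicle to controls. Then carrageenan (0.5 mg/25 ll, freshly suspended in 154 mM saline) injected into the right hind paw subplantar tissue; saline into the left paw. Right-left footpad thickness difference measured by dial gauge calliper every 90 min over 6 h. Inhibition % is relative to vehicle control. n = 6; mean ± SEM.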

Mus musculus [2] = assay: Analgesic activity against p-benzoquinone-induced abdominal constriction in Swiss albino mouse assessed as number of writhings at 100 mg/kg, po; format: functional, Abdomen
How it was run: (§2)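 Test samples given orally in 0.5% CMC; vehicle to controls. 60 min later, 2.5% (v/v) p-benzoquinone in distilled water, 0.1 ml/10 g, given i.p. Mice housed singly; writhes counted for 15 min starting 5 min after injection. Activity is % change from vehicle controls. n = 6; mean ± SEM.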

Mus musculus [3] = assay: Inhibition of carrageenan-induced paw edema in Swiss albino mouse at 25 mg/kg, po after 270 mins relative to control; format: functional; conditions: 4.5 h; how it was run: as §1
Mus musculus [4] = assay: Antiinflammatory activity against carrageenan-induced paw edema in Swiss albino mouse assessed as swelling thickness at 200 mg/kg, po after 360 mins; format: functional; how it was run: as §1
Mus musculus [5] = assay: Antiinflammatory activity against carrageenan-induced paw edema in Swiss albino mouse assessed as swelling thickness at 100 mg/kg, po after 180 mins; format: functional; how it was run: as §1
Mus musculus [6] = assay: Inhibition of p-benzoquinone-induced writhing in Swiss albino mouse at 50 mg/kg, po relative to control; format: functional
How it was run: (§3)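 Mice, n = 6 per group, dosed orally with a suspension in 0.5% sodium CMC. 60 min later, 0.1 ml/10 g of 2.5% […] p-benzoquinone in distilled water given ip. Abdominal writhes counted per animal for 15 min, starting 5 min after injection. Expressed as % change in mean writhing count versus vehicle controls.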

Mus musculus [7] = assay: Antiinflammatory activity against carrageenan-induced paw edema in Swiss albino mouse assessed as swelling thickness at 200 mg/kg, po after 270 mins; format: functional; how it was run: as §1
Mus musculus [8] = assay: Inhibition of carrageenan-induced paw edema in Swiss albino mouse at 50 mg/kg, po after 180 mins relative to control; format: functional; conditions: 3 h; how it was run: as §1
Mus musculus [9] = assay: Gastric-ulcerogenic effect in Swiss albino mouse assessed as lesions at 50 mg/kg, po; format: functional, organism-based; design: dose 50 mg/kg
How it was run: (§4)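 Mice killed under deep ether anesthesia 3 h after the writhing test; the oral dose in 0.5% CMC was the one used in that test. Stomachs removed, opened along the great curvature and examined under a dissecting microscope for lesions or bleeding. Reported as ratio of ulceration; n = 6.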

Mus musculus [10] = assay: Inhibition of carrageenan-induced paw edema in Swiss albino mouse at 25 mg/kg, po after 360 mins relative to control; format: functional; conditions: 6 h; how it was run: as §1
Mus musculus [11] = assay: Inhibition of carrageenan-induced paw edema in Swiss albino mouse at 200 mg/kg, po after 180 mins relative to control; format: functional; conditions: 3 h; how it was run: as §1
Mus musculus [12] = assay: Inhibition of carrageenan-induced paw edema in Swiss albino mouse at 200 mg/kg, po after 90 mins relative to control; format: functional; conditions: 1.5 h; how it was run: as §1
Mus musculus [13] = assay: Inhibition of carrageenan-induced paw edema in Swiss albino mouse at 100 mg/kg, po after 360 mins relative to control; format: functional; conditions: 6 h; how it was run: as §1
Mus musculus [14] = assay: Antiinflammatory activity against carrageenan-induced paw edema in Swiss albino mouse assessed as swelling thickness at 25 mg/kg, po after 180 mins; format: functional; how it was run: as §1
Mus musculus [15] = assay: Acute toxicity in Swiss albino mouse assessed as lethal effect at 25 mg/kg/day, po after 72 hrs; format: organism-based; design: route oral; conditions: in vivo
How it was run: (§5)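 Oral single dose suspended in 0.5% carboxymethylcellulose, given after a 24 h fast; food and water returned 1 h after dosing. Vehicle-only controls. Mice observed at 1 h, then once daily for 72 h, for toxic signs and mortality.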

Mus musculus [16] = assay: Inhibition of carrageenan-induced paw edema in Swiss albino mouse at 50 mg/kg, po after 270 mins relative to control; format: functional; conditions: 4.5 h
How it was run: (§6)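 Mice, n = 6 per group. Test agent given orally as a suspension in 0.5% sodium CMC in distilled water; controls received vehicle only. Afterwards, 0.5 mg/25 ll carrageenan in saline (154 mM NaCl) injected subplantar into the right hind paw, saline into the left. Right-minus-left footpad thickness measured by dial gauge caliper every 90 min for 6 h. Inhibition is relative to vehicle-control group means.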

Mus musculus [17] = assay: Analgesic activity against p-benzoquinone-induced abdominal constriction in Swiss albino mouse assessed as number of writhings at 200 mg/kg, po; format: functional, Abdomen; how it was run: as §2
Mus musculus [18] = assay: Antiinflammatory activity against carrageenan-induced paw edema in Swiss albino mouse assessed as swelling thickness at 100 mg/kg, po after 270 mins; format: functional; how it was run: as §1
Mus musculus [19] = assay: Inhibition of p-benzoquinone-induced writhing in Swiss albino mouse at 200 mg/kg, po relative to control; format: functional; how it was run: as §3
Mus musculus [20] = assay: Antiinflammatory activity against carrageenan-induced paw edema in Swiss albino mouse assessed as swelling thickness at 100 mg/kg, po after 90 mins; format: functional; how it was run: as §1
Mus musculus [21] = assay: Inhibition of carrageenan-induced paw edema in Swiss albino mouse at 200 mg/kg, po after 360 mins relative to control; format: functional; conditions: 6 h; how it was run: as §1
Mus musculus [22] = assay: Antiinflammatory activity in Swiss albino mouse assessed as inhibition of carrageenan-induced paw edema at 50 mg/kg, po; format: functional
Mus musculus [23] = assay: Analgesic activity against p-benzoquinone-induced abdominal constriction in Swiss albino mouse assessed as number of writhings at 25 mg/kg, po; format: functional, Abdomen; how it was run: as §2
Mus musculus [24] = assay: Gastric-ulcerogenic effect in Swiss albino mouse assessed as lesions at 100 mg/kg, po; format: functional, organism-based; design: dose 100 mg/kg; how it was run: as §4
Mus musculus [25] = assay: Acute toxicity in Swiss albino mouse assessed as lethal effect at 100 mg/kg/day, po after 72 hrs; format: organism-based; design: route oral; conditions: in vivo; how it was run: as §5
Mus musculus [26] = assay: Acute toxicity in Swiss albino mouse assessed as lethal effect at 50 mg/kg/day, po after 72 hrs; format: organism-based; design: route oral; conditions: in vivo; how it was run: as §5
Mus musculus [27] = assay: Antiinflammatory activity against carrageenan-induced paw edema in Swiss albino mouse assessed as swelling thickness at 50 mg/kg, po after 360 mins; format: functional; how it was run: as §1
Mus musculus [28] = assay: Gastric-ulcerogenic effect in Swiss albino mouse assessed as lesions at 25 mg/kg, po; format: functional, organism-based; design: dose 25 mg/kg; how it was run: as §4
Mus musculus [29] = assay: Inhibition of p-benzoquinone-induced writhing in Swiss albino mouse at 25 mg/kg, po relative to control; format: functional; how it was run: as §3
Mus musculus [30] = assay: Inhibition of p-benzoquinone-induced writhing in Swiss albino mouse at 100 mg/kg, po relative to control; format: functional; how it was run: as §3
Mus musculus [31] = assay: Antiinflammatory activity against carrageenan-induced paw edema in Swiss albino mouse assessed as swelling thickness at 50 mg/kg, po after 270 mins; format: functional; how it was run: as §1
Mus musculus [32] = assay: Antiinflammatory activity against carrageenan-induced paw edema in Swiss albino mouse assessed as swelling thickness at 25 mg/kg, po after 360 mins; format: functional; how it was run: as §1
Mus musculus [33] = assay: Acute toxicity in Swiss albino mouse assessed as lethal effect at 200 mg/kg/day, po after 72 hrs; format: organism-based; design: route oral; conditions: in vivo; how it was run: as §5
Mus musculus [34] = assay: Inhibition of carrageenan-induced paw edema in Swiss albino mouse at 100 mg/kg, po after 180 mins relative to control; format: functional; conditions: 3 h; how it was run: as §1
Mus musculus [35] = assay: Inhibition of carrageenan-induced paw edema in Swiss albino mouse at 200 mg/kg, po after 270 mins relative to control; format: functional; conditions: 4.5 h; how it was run: as §1
Mus musculus [36] = assay: Antiinflammatory activity against carrageenan-induced paw edema in Swiss albino mouse assessed as swelling thickness at 50 mg/kg, po after 180 mins; format: functional; how it was run: as §1
Mus musculus [37] = assay: Antiinflammatory activity against carrageenan-induced paw edema in Swiss albino mouse assessed as swelling thickness at 25 mg/kg, po after 90 mins; format: functional; how it was run: as §1
Mus musculus [38] = assay: Inhibition of carrageenan-induced paw edema in Swiss albino mouse at 50 mg/kg, po after 90 mins relative to control; format: functional; conditions: 1.5 h; how it was run: as §6
Mus musculus [39] = assay: Antiinflammatory activity against carrageenan-induced paw edema in Swiss albino mouse assessed as swelling thickness at 25 mg/kg, po after 270 mins; format: functional; how it was run: as §1
Mus musculus [40] = assay: Antiinflammatory activity against carrageenan-induced paw edema in Swiss albino mouse assessed as swelling thickness at 200 mg/kg, po after 90 mins; format: functional; how it was run: as §1
Mus musculus [41] = assay: Inhibition of carrageenan-induced paw edema in Swiss albino mouse at 25 mg/kg, po after 90 mins relative to control; format: functional; conditions: 1.5 h; how it was run: as §1
Mus musculus [42] = assay: Antiinflammatory activity against carrageenan-induced paw edema in Swiss albino mouse assessed as swelling thickness at 200 mg/kg, po after 180 mins; format: functional; how it was run: as §1
Mus musculus [43] = assay: Inhibition of carrageenan-induced paw edema in Swiss albino mouse at 100 mg/kg, po after 270 mins relative to control; format: functional; conditions: 4.5 h; how it was run: as §1
Mus musculus [44] = assay: Analgesic activity against p-benzoquinone-induced abdominal constriction in Swiss albino mouse assessed as number of writhings at 50 mg/kg, po; format: functional, Abdomen; how it was run: as §2
Mus musculus [45] = assay: Inhibition of carrageenan-induced paw edema in Swiss albino mouse at 100 mg/kg, po after 90 mins relative to control; format: functional; conditions: 1.5 h; how it was run: as §1
Mus musculus [46] = assay: Antiinflammatory activity against carrageenan-induced paw edema in Swiss albino mouse assessed as swelling thickness at 100 mg/kg, po after 360 mins; format: functional; how it was run: as §1
Mus musculus [47] = assay: Inhibition of carrageenan-induced paw edema in Swiss albino mouse at 25 mg/kg, po after 180 mins relative to control; format: functional; conditions: 3 h; how it was run: as §1
Mus musculus [48] = assay: Inhibition of carrageenan-induced paw edema in Swiss albino mouse at 50 mg/kg, po after 360 mins relative to control; format: functional; conditions: 6 h; how it was run: as §6

SMILES: CCS(=O)(=O)c1nc(-c2ccccc2Cl)n[nH]1
- Activity (Mus musculus [1]): 36.2 10^-2mm
- Activity (Mus musculus [2]): 23.4
- inhibition in vivo at 25 mg/kg (Mus musculus [3]): 8.8%
- Activity (Mus musculus [4]): 56.5 10^-2mm
- Activity (Mus musculus [5]): 33.8 10^-2mm
- inhibition in vivo at 50 mg/kg (Mus musculus [6]): 54.5%
- Activity (Mus musculus [7]): 51.9 10^-2mm
- inhibition in vivo at 50 mg/kg (Mus musculus [8]): 39.7%
- Activity (Mus musculus [9]): Active
- inhibition in vivo at 25 mg/kg (Mus musculus [10]): 14.6%
- inhibition in vivo at 200 mg/kg (Mus musculus [11]): 22.9%
- inhibition in vivo at 200 mg/kg (Mus musculus [12]): 18.9%
- inhibition in vivo at 100 mg/kg (Mus musculus [13]): 44%
- Activity (Mus musculus [14]): 54.4 10^-2mm
- Activity (Mus musculus [15]): Non-toxic
- inhibition in vivo at 50 mg/kg (Mus musculus [16]): 36.1%
- Activity (Mus musculus [17]): 45.9
- Activity (Mus musculus [18]): 35 10^-2mm
- inhibition in vivo at 200 mg/kg (Mus musculus [19]): 10.7%
- Activity (Mus musculus [20]): 29.8 10^-2mm
- inhibition in vivo at 200 mg/kg (Mus musculus [21]): 21.5%
- inhibition in vivo at 50 mg/kg (Mus musculus [22]): 37.9%
- Activity (Mus musculus [23]): 38.2
- Activity (Mus musculus [24]): Active
- Activity (Mus musculus [25]): Non-toxic
- Activity (Mus musculus [26]): Non-toxic
- Activity (Mus musculus [27]): 40.5 10^-2mm
- Activity (Mus musculus [28]): Active
- inhibition in vivo at 25 mg/kg (Mus musculus [29]): 25.7%
- inhibition in vivo at 100 mg/kg (Mus musculus [30]): 50.5%
- Activity (Mus musculus [31]): 41.4 10^-2mm
- Activity (Mus musculus [32]): 61.5 10^-2mm
- Activity (Mus musculus [33]): Non-toxic
- inhibition in vivo at 100 mg/kg (Mus musculus [34]): 34.4%
- inhibition in vivo at 200 mg/kg (Mus musculus [35]): 19.9%
- Activity (Mus musculus [36]): 35.8 10^-2mm
- Activity (Mus musculus [37]): 47.2 10^-2mm
- inhibition in vivo at 50 mg/kg (Mus musculus [38]): 31.9%
- Activity (Mus musculus [39]): 59.1 10^-2mm
- Activity (Mus musculus [40]): 43.1 10^-2mm
- inhibition in vivo at 25 mg/kg (Mus musculus [41]): 11.3%
- Activity (Mus musculus [42]): 45.8 10^-2mm
- inhibition in vivo at 100 mg/kg (Mus musculus [43]): 40.5%
- Activity (Mus musculus [44]): 23.4
- inhibition in vivo at 100 mg/kg (Mus musculus [45]): 33.4%
- Activity (Mus musculus [46]): 38.5 10^-2mm
- inhibition in vivo at 25 mg/kg (Mus musculus [47]): 8.4%
- inhibition in vivo at 50 mg/kg (Mus musculus [48]): 43.8%
